The results in this text go back to ChEMBL document CHEMBL1145295, “Synthesis and biological evaluation of 5-arylamino-6-chloro-1H-indazole-4,7-diones as inhibitors of protein kinase B/Akt” (Bioorg Med Chem Lett, 2006).

By IC50 is commonly meant the concentration at which inhibition is half-maximal.

The source made the active and inactive calls. No cut-off for these calls is given here. Where only a bound is given, the exact number is not on record here.

The test system of one experiment is PC-3. The experiment can be described thus: Cytotoxicity against human PC3 cells by MTT assay.
Conditions: not given
Type of experiment: functional, cell-based. The procedure, abridged:
(§1)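 MTT colorimetric cytotoxicity assay following NCI protocols. Cells grown in DMEM with 10% heat-inactivated FBS at 37 °C, 5% CO₂.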
`O=C1C(Nc2ccc(C(F)(F)F)cc2)=C(Cl)C(=O)c2[nH]ncc21` came in with an IC50 of 13.7 µM.

As to `O=C1C(Nc2cccc(F)c2)=C(Cl)C(=O)c2[nH]ncc21`, the half-inhibitory concentration (IC50) is 6.3 µM.

For the next experiment, the target named is RAC-alpha serine/threonine-protein kinase (Homo sapiens, UniProt P31749). The experiment can be described thus: Inhibition of Akt1 activity assessed as decrease in GSK3 phosphorylation. Type of experiment: functional.
Sequence of RAC-alpha serine/threonine-protein kinase (P31749 whole entry): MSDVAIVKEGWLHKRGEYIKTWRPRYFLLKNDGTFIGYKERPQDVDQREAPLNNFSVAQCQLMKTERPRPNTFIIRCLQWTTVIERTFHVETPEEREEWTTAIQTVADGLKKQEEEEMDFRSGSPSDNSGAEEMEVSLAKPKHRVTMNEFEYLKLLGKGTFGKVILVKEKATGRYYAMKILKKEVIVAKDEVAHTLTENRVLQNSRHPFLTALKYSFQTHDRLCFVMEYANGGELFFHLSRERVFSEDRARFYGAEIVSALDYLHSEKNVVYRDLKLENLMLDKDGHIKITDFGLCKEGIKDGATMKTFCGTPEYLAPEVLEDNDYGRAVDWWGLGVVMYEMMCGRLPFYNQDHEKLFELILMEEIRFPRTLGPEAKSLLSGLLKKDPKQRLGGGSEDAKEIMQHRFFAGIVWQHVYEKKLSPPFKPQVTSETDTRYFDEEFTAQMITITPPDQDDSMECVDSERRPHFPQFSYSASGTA
Conditions: not given
The method, boiled down: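 Akt1 enzyme (10 U/µL) preincubated 10 min at 37 °C with compound in DMSO in HEPES 20 mM, NaCl 14.3 mM, EDTA 1 mM, DTT 2 mM. Then 3 µL of 2 mM ATP and GSK3 fusion protein added, 30 min at 37 °C. Stopped at 70 °C for 5 min. Phospho-GSK3 detected by SDS-PAGE/Western or dot blot with anti-phospho (Ser21/9) antibody, ECL and densitometry.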
On to `O=C1C(Sc2ccc(Cl)c(Cl)c2)=C(Cl)C(=O)c2[nH]ncc21`, for which the half-maximal inhibitory concentration (IC50) was found to be 12.3 µM.

Regarding `O=C1C(Nc2ccc(F)cc2F)=C(Cl)C(=O)c2[nH]ncc21`, the IC50 was 16 µM.

As for `O=C1C(Nc2ccccc2F)=C(Cl)C(=O)c2[nH]ncc21`, the 50% inhibitory concentration (IC50) turned out to be 15.8 µM.

Consider `O=C1C(Nc2ccc(F)cc2)=C(Cl)C(=O)c2[nH]ncc21`, for which the half-inhibitory concentration (IC50) was more than 50 µM.

As for `O=C1C(Nc2cc(F)cc(F)c2)=C(Cl)C(=O)c2[nH]ncc21`, the IC50 is more than 50 µM.

For `O=C1C(Nc2ccc(C(F)(F)F)cc2)=C(Cl)C(=O)c2[nH]ncc21`, the IC50 stood at 12.4 µM.

In the case of `Nc1ccc(N)c2[nH]ncc12`, the IC50 was more than 50 µM.

`O=C1C(Nc2cccc(F)c2)=C(Cl)C(=O)c2[nH]ncc21`: the IC50 is 11.8 µM.

For `CCOc1ccc(NC2=C(Cl)C(=O)c3[nH]ncc3C2=O)cc1`, the half-inhibitory concentration (IC50) was 4.9 µM.

For `O=C1C(Nc2cccc(Br)c2)=C(Cl)C(=O)c2[nH]ncc21`, the IC50 was found to be 13.9 µM.

Turning to `Cc1cc(C)cc(SC2=C(Cl)C(=O)c3[nH]ncc3C2=O)c1`, the IC50 was more than 50 µM.

A further experiment concerns PC-3. Kind of experiment: Antitumor activity against human PC3 cell xenografted in nude mouse at 5 mg/kg/day after 16 days.
Conditions: not given
Type of experiment: functional. The method, boiled down: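 Male nude mice, 4 weeks old, inoculated sc in the flank with PC-3 cells (10⁶ cells/site). At 200 mm³ tumors, randomized into groups (n = 6). Dosed iv daily for 16 days in cremophor vehicle (ethanol 7%, cremophor 7%, water). Tumors measured twice weekly by caliper, volume = length·width²/2. Inhibition is relative to vehicle at day 16.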
(In general: A xenograft is tissue or cells of one species grown in another, often human tumour cells in immunodeficient mice.)
On to `O=C1C(Nc2ccc(C(F)(F)F)cc2)=C(Cl)C(=O)c2[nH]ncc21`, for which the Activity is on record as 27.1%.

Test system in another experiment: not listed separately
Kind of experiment: Cytotoxicity against human KATO3 cells by MTT assay. The class given is functional, cell-based.
Conditions: not given
The method, boiled down:
as §1
On the technique in general: Formazan colour is commonly taken as a measure of viable cells.
`O=C1C(Sc2ccc(Cl)c(Cl)c2)=C(Cl)C(=O)c2[nH]ncc21` gave an IC50 of more than 100 µM.

`O=C1C(Nc2ccc(F)cc2F)=C(Cl)C(=O)c2[nH]ncc21` had an IC50 of 9.9 µM.

Consider `O=C1C(Nc2ccccc2F)=C(Cl)C(=O)c2[nH]ncc21`, for which the midpoint of inhibition, the IC50, lay at 20.2 µM.

In turn, `O=C1C(Nc2ccc(F)cc2)=C(Cl)C(=O)c2[nH]ncc21` returned a half-maximal inhibitory concentration (IC50) of 61.4 µM.

`O=C1C(Nc2cc(F)cc(F)c2)=C(Cl)C(=O)c2[nH]ncc21` showed an IC50 of 75.8 µM.

Consider `O=C1C(Nc2ccc(C(F)(F)F)cc2)=C(Cl)C(=O)c2[nH]ncc21`, for which the midpoint of inhibition, the IC50, lay at 13.8 µM.

`Nc1ccc(N)c2[nH]ncc12` yielded an IC50 of more than 100 µM.

With `O=C1C(Nc2cccc(F)c2)=C(Cl)C(=O)c2[nH]ncc21`, the IC50 worked out at 3.9 µM.

As for `CCOc1ccc(NC2=C(Cl)C(=O)c3[nH]ncc3C2=O)cc1`, it took 9.7 µM to reach half-maximal inhibition (IC50).

As for `O=C1C(Nc2cccc(Br)c2)=C(Cl)C(=O)c2[nH]ncc21`, the half-maximal inhibitory concentration (IC50) was determined as 8.9 µM.

The molecule `Cc1cc(C)cc(SC2=C(Cl)C(=O)c3[nH]ncc3C2=O)c1` registered a concentration for half-maximal inhibition (IC50) of more than 100 µM.

The target of the next experiment is T1, Serine/threonine-protein kinase AKT (Homo sapiens) (UniProt P31751+Q9Y243+P31749). The experiment can be described thus: Inhibition of GSK3-beta phosphorylation in PC3 cells at 10 uM upto 5 hrs. The class given is functional, cell-based. The conditions noted are these: PC-3, TDE = time-dependent effect. The method, boiled down: (§2)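 PC-3 cells (2×10⁶) cultured one day in DMEM/10% FBS, then exposed to 10 µM compound for up to 5 h. Lysates (70 µg) resolved on 12% gel. Western blot with anti-phospho-GSK3α/β (Ser21/9), anti-phospho-Akt (Ser473), anti-Akt and anti-GSK3β antibodies, ECL and densitometry. Values are relative to DMSO treatment.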
T1 sequence (P31749 whole entry, looked up): as the sequence (P31749 whole entry) above
T1 sequence (P31751 whole entry, looked up): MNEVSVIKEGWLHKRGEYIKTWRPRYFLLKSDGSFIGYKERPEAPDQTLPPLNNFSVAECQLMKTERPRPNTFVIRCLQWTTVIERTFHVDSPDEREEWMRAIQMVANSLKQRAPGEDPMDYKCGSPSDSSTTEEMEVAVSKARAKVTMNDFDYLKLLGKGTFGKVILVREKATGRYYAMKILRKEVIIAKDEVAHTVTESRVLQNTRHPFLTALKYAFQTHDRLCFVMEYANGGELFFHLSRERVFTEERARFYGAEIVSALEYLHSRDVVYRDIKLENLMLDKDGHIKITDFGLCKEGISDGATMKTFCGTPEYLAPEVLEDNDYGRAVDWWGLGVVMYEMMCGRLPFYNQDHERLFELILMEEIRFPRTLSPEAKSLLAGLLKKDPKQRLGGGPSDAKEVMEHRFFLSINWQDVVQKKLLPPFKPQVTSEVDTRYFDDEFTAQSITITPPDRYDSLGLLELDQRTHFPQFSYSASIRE
T1 sequence (Q9Y243 whole entry, looked up): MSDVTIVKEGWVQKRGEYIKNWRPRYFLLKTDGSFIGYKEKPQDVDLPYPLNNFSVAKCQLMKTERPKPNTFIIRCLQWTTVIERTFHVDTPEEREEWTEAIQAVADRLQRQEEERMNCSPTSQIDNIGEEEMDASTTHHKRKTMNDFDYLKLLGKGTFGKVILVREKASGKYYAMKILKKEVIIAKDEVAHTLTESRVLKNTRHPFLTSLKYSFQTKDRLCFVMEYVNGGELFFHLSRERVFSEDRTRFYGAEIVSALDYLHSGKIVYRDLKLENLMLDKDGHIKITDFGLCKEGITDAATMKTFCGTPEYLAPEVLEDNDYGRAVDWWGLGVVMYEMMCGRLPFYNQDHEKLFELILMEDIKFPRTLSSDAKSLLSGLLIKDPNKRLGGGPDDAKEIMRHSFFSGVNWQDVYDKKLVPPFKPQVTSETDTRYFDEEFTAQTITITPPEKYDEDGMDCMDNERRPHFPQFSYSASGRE
As to `O=C1C(Nc2ccc(C(F)(F)F)cc2)=C(Cl)C(=O)c2[nH]ncc21`, the inhibition entry was “tde”.

Regarding `O=C1C(Nc2cccc(F)c2)=C(Cl)C(=O)c2[nH]ncc21`, the inhibition entry is “tde”.

A further experiment deals with HepG2. The experiment can be described thus: Cytotoxicity against human HepG2 cells by MTT assay.
Conditions: not given
The class given is functional, cell-based. The method, boiled down: as §1
As for `O=C1C(Sc2ccc(Cl)c(Cl)c2)=C(Cl)C(=O)c2[nH]ncc21`, the IC50 is 88.7 µM.

Molecule `O=C1C(Nc2ccc(F)cc2F)=C(Cl)C(=O)c2[nH]ncc21` gave an IC50 of 2 µM.

The molecule `O=C1C(Nc2ccccc2F)=C(Cl)C(=O)c2[nH]ncc21` registered an IC50 of 15.8 µM.

The molecule `O=C1C(Nc2ccc(F)cc2)=C(Cl)C(=O)c2[nH]ncc21` yielded an IC50 of 37.2 µM.

Molecule `O=C1C(Nc2cc(F)cc(F)c2)=C(Cl)C(=O)c2[nH]ncc21` gave a concentration for half-maximal inhibition (IC50) of 37.6 µM.

Consider `O=C1C(Nc2ccc(C(F)(F)F)cc2)=C(Cl)C(=O)c2[nH]ncc21`, for which the half-maximal inhibitory concentration (IC50) came out at 9.2 µM.

Consider `Nc1ccc(N)c2[nH]ncc12`, for which the IC50 was more than 100 µM.

On to `O=C1C(Nc2cccc(F)c2)=C(Cl)C(=O)c2[nH]ncc21`, for which inhibition was half-maximal at 8.9 µM (IC50).

With `CCOc1ccc(NC2=C(Cl)C(=O)c3[nH]ncc3C2=O)cc1`, the IC50 came out at 11.2 µM.

On to `O=C1C(Nc2cccc(Br)c2)=C(Cl)C(=O)c2[nH]ncc21`, for which inhibition was half-maximal at 6.1 µM (IC50).

Consider `Cc1cc(C)cc(SC2=C(Cl)C(=O)c3[nH]ncc3C2=O)c1`, for which the IC50 was more than 100 µM.

Another experiment has as its target T1, Serine/threonine-protein kinase AKT (Homo sapiens). Kind of experiment: Inhibition of GSK3-alpha phosphorylation in PC3 cells at 10 uM upto 5 hrs. The conditions noted are these: PC-3, TDE = time-dependent effect. The class given is functional, cell-based. The procedure, abridged:
as §2
On to `O=C1C(Nc2ccc(C(F)(F)F)cc2)=C(Cl)C(=O)c2[nH]ncc21`, for which the inhibition entry is “tde”.

`O=C1C(Nc2cccc(F)c2)=C(Cl)C(=O)c2[nH]ncc21`: the inhibition result is “tde”.

For the next experiment, the system named is PC-3. Kind of experiment: Inhibition of Akt1 phosphorylation in PC3 cells at 10 uM upto 5 hrs. The class given is functional, cell-based. The conditions noted are these: Homo sapiens. The method, boiled down: as §2
Regarding `O=C1C(Nc2ccc(C(F)(F)F)cc2)=C(Cl)C(=O)c2[nH]ncc21`, the outcome was Active.

For `O=C1C(Nc2cccc(F)c2)=C(Cl)C(=O)c2[nH]ncc21`, the result was Active.
